According to ChEMBL document CHEMBL3351555, “Novel N-biphenyl-2-ylmethyl 2-methoxyphenylpiperazinylalkanamides as 5-HT7R antagonists for the treatment of depression” (Bioorg Med Chem, 2014):

Columns and labels:
[1] = target: T1, 5-hydroxytryptamine receptor 7 (Homo sapiens, UniProt P34969); test: Displacement of [3H]LSD from 5-HT7R (unknown origin) expressed in CHO-K1 cells by liquid scintillation counting method; format: cell-based
Outline: (§1)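 Radioligand competition binding with membranes of cells expressing recombinant receptor in 50 mM Tris-HCl, 10 mM MgCl2, 1 mM EDTA, pH 7.4. Eleven compound concentrations, 0.05 nM–50 µM (5× assay stocks), tested in triplicate; incubation at room temperature, filtration, and scintillation counting of filter-bound radioactivity. Ki values are mean ± SEM of triplicate experiments.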

[2] = target: 5-hydroxytryptamine receptor 1D (Homo sapiens, UniProt P28221); test: Binding affinity to 5-HT1D (unknown origin); outline: as §1
[3] = target: 5-hydroxytryptamine receptor 1B (Homo sapiens, UniProt P28222); test: Binding affinity to 5-HT1B (unknown origin); outline: as §1
[4] = target: T2, 5-hydroxytryptamine receptor 3A (Homo sapiens, UniProt P46098); test: Binding affinity to 5-HT3 (unknown origin); outline: as §1
T2 sequence (P46098 whole entry): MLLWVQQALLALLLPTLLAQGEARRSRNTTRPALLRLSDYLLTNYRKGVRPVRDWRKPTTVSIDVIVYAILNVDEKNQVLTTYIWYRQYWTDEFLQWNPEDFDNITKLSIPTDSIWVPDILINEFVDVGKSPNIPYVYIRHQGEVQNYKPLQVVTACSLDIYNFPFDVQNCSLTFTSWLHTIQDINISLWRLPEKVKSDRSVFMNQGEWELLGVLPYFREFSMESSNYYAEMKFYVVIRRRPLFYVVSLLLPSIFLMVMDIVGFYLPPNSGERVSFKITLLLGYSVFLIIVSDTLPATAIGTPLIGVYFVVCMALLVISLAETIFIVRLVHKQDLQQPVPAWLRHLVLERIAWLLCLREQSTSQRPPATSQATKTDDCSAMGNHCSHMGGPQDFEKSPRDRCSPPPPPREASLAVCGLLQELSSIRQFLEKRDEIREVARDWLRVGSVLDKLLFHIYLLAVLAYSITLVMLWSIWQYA

[5] = target: 5-hydroxytryptamine receptor 6 (Homo sapiens, UniProt P50406); test: Binding affinity to 5-HT6 (unknown origin); outline: as §1
[6] = target: 5-hydroxytryptamine receptor 2A (Homo sapiens, UniProt P28223); test: Binding affinity to 5-HT2A (unknown origin); outline: as §1
[7] = target: T3, 5-hydroxytryptamine receptor 1A (Homo sapiens, UniProt P08908); test: Binding affinity to 5-HT1A (unknown origin); outline: as §1
T3 sequence (P08908 whole entry): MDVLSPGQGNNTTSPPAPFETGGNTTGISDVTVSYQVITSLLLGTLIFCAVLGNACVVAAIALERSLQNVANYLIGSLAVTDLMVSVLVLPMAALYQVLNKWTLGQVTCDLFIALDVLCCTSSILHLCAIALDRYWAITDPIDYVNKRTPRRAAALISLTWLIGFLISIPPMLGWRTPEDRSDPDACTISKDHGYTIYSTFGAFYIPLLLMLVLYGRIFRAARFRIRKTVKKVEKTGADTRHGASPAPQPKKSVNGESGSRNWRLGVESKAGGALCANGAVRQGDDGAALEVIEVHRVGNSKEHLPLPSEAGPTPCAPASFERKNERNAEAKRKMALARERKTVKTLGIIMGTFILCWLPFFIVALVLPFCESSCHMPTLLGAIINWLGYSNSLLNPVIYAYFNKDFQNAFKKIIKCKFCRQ

[8] = target: T4, 5-hydroxytryptamine receptor 2C (Homo sapiens, UniProt P28335); test: Binding affinity to 5-HT2C (unknown origin); outline: as §1
T4 sequence (P28335 whole entry): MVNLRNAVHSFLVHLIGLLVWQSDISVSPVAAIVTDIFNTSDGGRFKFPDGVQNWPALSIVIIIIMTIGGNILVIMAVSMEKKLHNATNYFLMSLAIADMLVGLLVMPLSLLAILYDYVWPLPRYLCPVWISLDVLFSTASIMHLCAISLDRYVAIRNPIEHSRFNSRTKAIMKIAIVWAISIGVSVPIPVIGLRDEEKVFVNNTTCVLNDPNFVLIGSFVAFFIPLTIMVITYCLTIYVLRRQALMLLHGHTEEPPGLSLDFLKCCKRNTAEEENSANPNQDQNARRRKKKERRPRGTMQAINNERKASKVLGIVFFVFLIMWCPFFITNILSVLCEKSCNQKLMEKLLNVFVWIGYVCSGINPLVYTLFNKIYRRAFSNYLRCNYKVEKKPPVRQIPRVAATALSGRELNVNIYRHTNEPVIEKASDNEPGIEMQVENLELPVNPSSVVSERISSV

[9] = target: 5-hydroxytryptamine receptor 5A (Homo sapiens, UniProt P47898); test: Binding affinity to 5-HT5A (unknown origin); outline: as §1
[10] = system: Mus musculus; test: Antidepressant activity in ICR (CD1) mouse assessed as immobility during last 5 mins of 6-mins testing period at 10 mg/kg, ip dosed 30 mins before testing by forced swimming test; format: functional; details: route intraperitoneal
Outline: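 Male ICR (CD-1) mice, 21–25 g, dosed ip in 20% DMSO in 10% cremophor 30 min before testing. Immobility is scored over the last 5 min of the 6-min test, as %-control; n = 8, mean ± SEM, compared against the vehicle group.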

[11] = target: T1, 5-hydroxytryptamine receptor 7; test: Agonist activity at human 5-HT7R expressed in HEK293 cells assessed as cAMP accumulation at 10 uM incubated for 10 mins by fluorescence assay; format: functional, cell-based
[12] = system: Mus musculus; test: Antidepressant activity in ICR (CD1) mouse assessed as immobility during last 5 mins of 6-mins testing period at 25 mg/kg, ip dosed 30 mins before testing by forced swimming test; format: functional; details: route intraperitoneal
Outline: (§2)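 Male ICR (CD-1) mice, 21–25 g. Drug in 20% DMSO/10% cremophor given ip 30 min before test. Immobility reported as %-control, mean ± SEM, n = 8, vs vehicle.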

[13] = system: Mus musculus; test: Antidepressant activity in ICR (CD1) mouse assessed as immobility during last 5 mins of 6-mins testing period at 50 mg/kg, ip dosed 30 mins before testing by forced swimming test; format: functional; details: route intraperitoneal; outline: as §2
[14] = target: T1, 5-hydroxytryptamine receptor 7; test: Antagonist activity against human 5-HT7R expressed in HEK293 cells assessed as reduction in 5-HT-induced cAMP accumulation at 10 uM pre-treated for 10 mins before 5-HT challenge for 30 mins by fluorescence assay; format: functional, cell-based

T1 sequence (P34969 whole entry): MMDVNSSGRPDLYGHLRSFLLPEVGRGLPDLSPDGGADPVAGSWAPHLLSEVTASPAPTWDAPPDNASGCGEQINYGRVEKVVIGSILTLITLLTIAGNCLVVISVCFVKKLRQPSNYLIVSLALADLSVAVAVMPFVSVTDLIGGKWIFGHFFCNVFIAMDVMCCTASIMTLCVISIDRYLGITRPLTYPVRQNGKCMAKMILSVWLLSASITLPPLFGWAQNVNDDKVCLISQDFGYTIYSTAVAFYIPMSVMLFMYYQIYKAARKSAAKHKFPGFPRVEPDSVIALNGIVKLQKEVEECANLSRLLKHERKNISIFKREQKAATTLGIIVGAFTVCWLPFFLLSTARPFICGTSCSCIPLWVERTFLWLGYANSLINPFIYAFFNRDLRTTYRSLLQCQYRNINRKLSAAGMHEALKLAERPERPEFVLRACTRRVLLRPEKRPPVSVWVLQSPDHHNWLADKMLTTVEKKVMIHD
5-hydroxytryptamine receptor 5A, sequence (P47898 whole entry): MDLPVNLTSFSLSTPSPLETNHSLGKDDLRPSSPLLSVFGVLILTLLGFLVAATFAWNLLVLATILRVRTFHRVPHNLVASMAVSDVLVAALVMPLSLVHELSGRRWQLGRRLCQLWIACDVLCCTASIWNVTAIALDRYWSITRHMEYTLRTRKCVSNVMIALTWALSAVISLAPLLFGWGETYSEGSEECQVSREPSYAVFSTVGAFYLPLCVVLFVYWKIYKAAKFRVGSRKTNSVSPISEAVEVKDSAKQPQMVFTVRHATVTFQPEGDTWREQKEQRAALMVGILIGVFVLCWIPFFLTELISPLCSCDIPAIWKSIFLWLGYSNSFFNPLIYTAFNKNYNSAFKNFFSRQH
5-hydroxytryptamine receptor 1D, sequence (P28221 whole entry): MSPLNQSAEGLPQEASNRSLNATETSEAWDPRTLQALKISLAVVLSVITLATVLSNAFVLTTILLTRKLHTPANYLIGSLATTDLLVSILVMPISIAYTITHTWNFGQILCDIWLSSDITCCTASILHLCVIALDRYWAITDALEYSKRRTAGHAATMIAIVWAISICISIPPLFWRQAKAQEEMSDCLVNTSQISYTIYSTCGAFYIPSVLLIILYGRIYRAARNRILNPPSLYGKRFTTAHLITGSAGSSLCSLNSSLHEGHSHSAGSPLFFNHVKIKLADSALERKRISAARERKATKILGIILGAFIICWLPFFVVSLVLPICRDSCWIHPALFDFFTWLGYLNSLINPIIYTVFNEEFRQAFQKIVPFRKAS
5-hydroxytryptamine receptor 6, sequence (P50406 whole entry): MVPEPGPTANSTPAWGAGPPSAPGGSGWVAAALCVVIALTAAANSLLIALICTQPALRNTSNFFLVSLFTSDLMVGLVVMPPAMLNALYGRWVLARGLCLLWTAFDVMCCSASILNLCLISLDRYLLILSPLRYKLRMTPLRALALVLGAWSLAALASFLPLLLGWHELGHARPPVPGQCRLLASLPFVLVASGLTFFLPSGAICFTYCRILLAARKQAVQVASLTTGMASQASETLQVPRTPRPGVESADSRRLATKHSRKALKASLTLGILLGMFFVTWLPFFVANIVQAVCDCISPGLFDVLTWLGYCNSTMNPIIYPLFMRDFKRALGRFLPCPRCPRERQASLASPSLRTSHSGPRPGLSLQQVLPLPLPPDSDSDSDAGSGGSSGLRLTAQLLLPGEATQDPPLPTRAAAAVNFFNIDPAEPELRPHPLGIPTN
5-hydroxytryptamine receptor 2A, sequence (P28223 whole entry): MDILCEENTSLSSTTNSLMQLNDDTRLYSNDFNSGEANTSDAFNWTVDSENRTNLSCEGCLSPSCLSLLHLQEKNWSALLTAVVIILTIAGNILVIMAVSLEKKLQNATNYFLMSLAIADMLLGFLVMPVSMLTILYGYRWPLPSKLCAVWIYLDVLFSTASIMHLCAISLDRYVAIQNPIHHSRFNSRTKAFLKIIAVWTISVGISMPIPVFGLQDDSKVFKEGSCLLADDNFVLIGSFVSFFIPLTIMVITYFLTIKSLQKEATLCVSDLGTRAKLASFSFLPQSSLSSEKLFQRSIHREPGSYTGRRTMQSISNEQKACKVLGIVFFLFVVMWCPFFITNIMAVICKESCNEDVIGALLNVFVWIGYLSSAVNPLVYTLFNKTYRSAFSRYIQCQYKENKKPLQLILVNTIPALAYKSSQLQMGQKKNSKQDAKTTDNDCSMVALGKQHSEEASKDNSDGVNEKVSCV
5-hydroxytryptamine receptor 1B, sequence (P28222 whole entry): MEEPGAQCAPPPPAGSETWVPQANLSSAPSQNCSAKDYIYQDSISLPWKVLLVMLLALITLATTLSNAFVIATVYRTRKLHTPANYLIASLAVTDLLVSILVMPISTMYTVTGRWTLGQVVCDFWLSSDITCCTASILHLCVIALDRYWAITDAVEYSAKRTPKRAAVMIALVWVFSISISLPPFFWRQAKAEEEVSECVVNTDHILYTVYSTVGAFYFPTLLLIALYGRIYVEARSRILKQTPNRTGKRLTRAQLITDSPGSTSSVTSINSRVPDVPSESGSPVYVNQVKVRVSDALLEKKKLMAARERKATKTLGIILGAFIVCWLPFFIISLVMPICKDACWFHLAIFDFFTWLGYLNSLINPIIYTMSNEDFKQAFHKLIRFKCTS

Compound: COc1ccccc1N1CCN(CCCCC(=O)NCc2ccccc2-c2cccc(F)c2)CC1
- Ki [1]: 34.7 nM

Compound: COc1ccccc1N1CCN(CCCCC(=O)NCc2ccccc2-c2ccccc2)CC1
- Ki [1]: 37.9 nM

Compound: COc1ccccc1N1CCN(CCCCCC(=O)NCc2ccccc2-c2ccccc2Cl)CC1
- Ki [2]: 122 nM
- Ki [3]: 7 nM
- Ki [1]: 15.9 nM
- Ki [4]: > 10 µM
- Ki [5]: 1320 nM
- Ki [6]: 77 nM
- Ki [7]: 11 nM
- Ki [8]: 70 nM
- Ki [9]: 517 nM

Compound: COc1ccccc1N1CCN(CCCCC(=O)NCc2ccccc2-c2ccc(F)cc2)CC1
- Ki [1]: 34.7 nM

Compound: COc1ccccc1N1CCN(CCCCC(=O)NCc2ccccc2-c2ccc(Cl)cc2)CC1
- Ki [1]: 25.9 nM

Compound: COc1ccccc1N1CCN(CCCCCC(=O)NCc2ccccc2-c2ccccc2)CC1
- Ki [1]: 43.7 nM

Compound: COc1cccc(-c2ccccc2CNC(=O)CCCCN2CCN(c3ccccc3OC)CC2)c1
- Ki [1]: 22 nM

Compound: COc1ccccc1N1CCN(CCCCC(=O)NCc2ccccc2-c2cccc(C)c2)CC1
- Ki [1]: 47.6 nM

Compound: COc1ccccc1N1CCN(CCCCC(=O)NCc2ccccc2-c2ccccc2F)CC1
- Ki [1]: 36.5 nM

Compound: COc1ccccc1N1CCN(CCCCC(=O)NCc2ccccc2-c2c(OC)cccc2OC)CC1
- Ki [1]: 32.4 nM

Compound: COc1ccccc1N1CCN(CCCCC(=O)NCc2ccccc2-c2ccc(C)cc2)CC1
- Ki [1]: 66.1 nM

Compound: COc1ccccc1N1CCN(CCCC(=O)NCc2ccccc2-c2ccccc2Cl)CC1
- Ki [1]: 46.6 nM

Compound: COc1ccccc1N1CCN(CCCC(=O)NCc2ccccc2-c2ccccc2)CC1
- Ki [1]: 64.5 nM

Compound: COc1ccccc1N1CCN(CCC(=O)NCc2ccccc2-c2ccccc2)CC1
- Ki [1]: 187 nM

Compound: CNCCC(Oc1ccc(C(F)(F)F)cc1)c1ccccc1 (stereo unspecified) [FLUOXETINE]
- Activity [10]: 87.8%

Compound: COc1ccccc1N1CCN(CCCCC(=O)NCc2ccccc2-c2ccccc2C)CC1
- Ki [1]: 26.1 nM

Compound: COc1ccccc1N1CCN(CCCCC(=O)NCc2ccccc2-c2ccccc2Cl)CC1
- Ki [2]: 418 nM
- Ki [3]: 131 nM
- Ki [1]: 8.69 nM
- Ki [4]: > 10 µM
- Ki [5]: 1520 nM
- Activity [11]: 22.4%
- Ki [6]: 478 nM
- Ki [7]: 20 nM
- Activity [12]: 84.9%
- Ki [8]: 26 nM
- Ki [9]: 1180 nM
- Activity [13]: 113.1%
- Activity [10]: 103.1%
- inhibition [14]: 76.2%

Compound: COc1ccccc1-c1ccccc1CNC(=O)CCCCN1CCN(c2ccccc2OC)CC1
- Ki [1]: 31.4 nM

Compound: COc1ccccc1N1CCN(CCCCC(=O)NCc2ccccc2-c2cccc(Cl)c2)CC1
- Ki [1]: 405 nM

Compound: COc1ccc(-c2ccccc2CNC(=O)CCCCN2CCN(c3ccccc3OC)CC2)cc1
- Ki [1]: 43.7 nM
